Fewer inactive variants are shown than the library holds.
B1: tRNA (parent)
chain: GUUCCGUUGGCGUAAUGGUAACGCGUCUCCCUCCUAAGGAGAAGACUGCGGGUUCGAGUCCCGUACGGAACG

Variants of: B1
Test: yeast fitness relative to wild type (ratio to wild type); higher = fitter; tRNA-Arg(CCU), competitive growth, 37 C, YPD
Method in brief: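 Amplicons of the tRNA-Arg(CCU) gene were sequenced, 100-nucleotide paired-end, from the start population and from each end population of a pooled yeast competition. The competition, in six parallel replicates, lasted 24 hours in YPD at 37°C. Fitness relative to wild type was calculated from changes in genotype frequencies. Genotypes had to have ≥ 100 starting reads, and estimates < 0.5 were set to 0.5.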

Question: With U3A G9C as the variant, how does the yeast fitness read?
Answer: 0.567

Question: With U3A G9C A20G A40G U64C as the variant, how does the yeast fitness read?
Answer: ≤ 0.5

Question: With U3A G9C A20G C29A G56A G67U as the variant, how does the yeast fitness read?
Answer: ≤ 0.5

Question: For U3A G9C C31G C61U, which yeast fitness is on record?
Answer: 0.581

Question: For U3A G10A U19A A42G U64A, which yeast fitness is on record?
Answer: ≤ 0.5

Question: With U3A G10A U32G C66A as the variant, how does the yeast fitness read?
Answer: ≤ 0.5

Question: For U3A G10C A36U A40C A57C, which yeast fitness is on record?
Answer: ≤ 0.5

Question: With U3A G10C A36U A40C A57G C60G as the variant, how does the yeast fitness read?
Answer: ≤ 0.5

Question: Which yeast fitness does the source give for U3A G10C A36U A40C C60G here?
Answer: 0.569

Question: Which yeast fitness does the source give for U3A G12A here?
Answer: 0.826

Question: Which yeast fitness does the source give for U3A G12A A15G C24U A45U here?
Answer: ≤ 0.5

Question: For U3A G12A C24U A45U, which yeast fitness is on record?
Answer: ≤ 0.5

Question: With U3A G12A C29G G39A C66G as the variant, how does the yeast fitness read?
Answer: ≤ 0.5

Question: With U3A G12A U19A C60A A70C as the variant, how does the yeast fitness read?
Answer: 0.569

Question: For U3A G12A U19A G38C G48A, which yeast fitness is on record?
Answer: ≤ 0.5

Question: For U3A G12A U19A U64C, which yeast fitness is on record?
Answer: ≤ 0.5

Question: For U3A G12C, which yeast fitness is on record?
Answer: 0.635

Question: Which yeast fitness does the source give for U3A G12C A21C A36C here?
Answer: ≤ 0.5

Question: With U3A G12C A21C A36C A70U as the variant, how does the yeast fitness read?
Answer: 0.553

Question: With U3A G12C G52A A65U as the variant, how does the yeast fitness read?
Answer: ≤ 0.5

Question: With U3A G12C G58A C66U as the variant, how does the yeast fitness read?
Answer: ≤ 0.5

Question: For U3A G12C U13C C49U G56C, which yeast fitness is on record?
Answer: ≤ 0.5

Question: With U3A G17A C22U U35C A65G as the variant, how does the yeast fitness read?
Answer: ≤ 0.5

Question: Which yeast fitness does the source give for U3A G17C A20C U28A here?
Answer: ≤ 0.5

Question: With U3A G17C A20C U28A C46A C61A as the variant, how does the yeast fitness read?
Answer: ≤ 0.5

Question: Which yeast fitness does the source give for U3A G18A C22U here?
Answer: ≤ 0.5

Question: For U3A G18A U19C C27G C61A U64G, which yeast fitness is on record?
Answer: ≤ 0.5

Question: Which yeast fitness does the source give for U3A G23C C46A C49A C61G here?
Answer: ≤ 0.5

Question: Which yeast fitness does the source give for U3A G25A G58C C66U here?
Answer: 0.596

Question: With U3A G25C as the variant, how does the yeast fitness read?
Answer: 1.03

Question: Which yeast fitness does the source give for U3A G25C U47A here?
Answer: 0.547

Question: With U3A G38A A40G A69U as the variant, how does the yeast fitness read?
Answer: ≤ 0.5

Question: With U3A G39A C55U U59G G68C as the variant, how does the yeast fitness read?
Answer: ≤ 0.5

Question: Which yeast fitness does the source give for U3A G41C C55U here?
Answer: ≤ 0.5

Question: For U3A G44A, which yeast fitness is on record?
Answer: 0.807

Question: For U3A G44A C55U, which yeast fitness is on record?
Answer: ≤ 0.5

Question: With U3A G48C U59C as the variant, how does the yeast fitness read?
Answer: 0.537

Question: For U3A G51A, which yeast fitness is on record?
Answer: 0.765

Question: Which yeast fitness does the source give for U3A G51A A65G A69U here?
Answer: 1.03

Question: For U3A G52A, which yeast fitness is on record?
Answer: 0.764

Question: For U3A G56A, which yeast fitness is on record?
Answer: 1.02

Question: Which yeast fitness does the source give for U3A G56C here?
Answer: 0.716

Question: With U3A G56C G67C as the variant, how does the yeast fitness read?
Answer: 0.573

Question: For U3A G63A, which yeast fitness is on record?
Answer: 0.772

Question: With U3A G63C as the variant, how does the yeast fitness read?
Answer: 0.743

Question: For U3A G67C, which yeast fitness is on record?
Answer: 0.827

Question: For U3A G68A, which yeast fitness is on record?
Answer: 0.854

Question: With U3A U7C A15U G23C C27U G52A as the variant, how does the yeast fitness read?
Answer: ≤ 0.5

Question: For U3A U7C C11U U13C C31A, which yeast fitness is on record?
Answer: ≤ 0.5

Question: With U3A U7G as the variant, how does the yeast fitness read?
Answer: 0.734

Question: With U3A U7G A14U G25A G41C C46U as the variant, how does the yeast fitness read?
Answer: ≤ 0.5

Question: With U3A U7G A14U G25A G41C C46U C61A as the variant, how does the yeast fitness read?
Answer: 0.519

Question: Which yeast fitness does the source give for U3A U7G C29G C49U here?
Answer: ≤ 0.5

Question: Which yeast fitness does the source give for U3A U8A A43U C55U here?
Answer: ≤ 0.5

Question: For U3A U8A C27G, which yeast fitness is on record?
Answer: ≤ 0.5

Question: For U3A U8A C31G A40C, which yeast fitness is on record?
Answer: 0.563

Question: With U3A U13C A69U as the variant, how does the yeast fitness read?
Answer: 0.72

Question: With U3A U13C C29A A43G G67C as the variant, how does the yeast fitness read?
Answer: 0.595

Question: With U3A U13C G68A as the variant, how does the yeast fitness read?
Answer: 0.528

Question: With U3A U13G U47C A70C as the variant, how does the yeast fitness read?
Answer: ≤ 0.5

Question: For U3A U16C A20C, which yeast fitness is on record?
Answer: ≤ 0.5

Question: With U3A U16C C33G C66G as the variant, how does the yeast fitness read?
Answer: 0.664

Question: Which yeast fitness does the source give for U3A U16C C46U here?
Answer: 0.631

Question: Which yeast fitness does the source give for U3A U16C U19C C46U here?
Answer: ≤ 0.5

Question: Which yeast fitness does the source give for U3A U19A A42U G44C U54A here?
Answer: ≤ 0.5

Question: Which yeast fitness does the source give for U3A U19A C33A C49U G52A here?
Answer: ≤ 0.5

Question: With U3A U19A C33U G52C A65G as the variant, how does the yeast fitness read?
Answer: ≤ 0.5

Question: Which yeast fitness does the source give for U3A U19A C46A G56A here?
Answer: 0.564

Question: For U3A U19A G58C, which yeast fitness is on record?
Answer: 0.675

Question: Which yeast fitness does the source give for U3A U19C C24U A37G C60G here?
Answer: ≤ 0.5

Question: With U3A U19C C29A A36U as the variant, how does the yeast fitness read?
Answer: ≤ 0.5

Question: For U3A U19G G25A G67A, which yeast fitness is on record?
Answer: 0.56

Question: Which yeast fitness does the source give for U3A U26A C34U U47G U64A here?
Answer: ≤ 0.5

Question: Which yeast fitness does the source give for U3A U26A G58C G63A here?
Answer: ≤ 0.5

Question: For U3A U26C A43C A70U, which yeast fitness is on record?
Answer: ≤ 0.5

Question: For U3A U26C U53C, which yeast fitness is on record?
Answer: ≤ 0.5

Question: For U3A U26C U59C, which yeast fitness is on record?
Answer: ≤ 0.5

Question: For U3A U26G C66U, which yeast fitness is on record?
Answer: ≤ 0.5

Question: With U3A U28A as the variant, how does the yeast fitness read?
Answer: 0.865

Question: With U3A U32A as the variant, how does the yeast fitness read?
Answer: 0.74

Question: Which yeast fitness does the source give for U3A U32G G56A G68U A69U here?
Answer: ≤ 0.5

Question: Which yeast fitness does the source give for U3A U32G G63C C66U here?
Answer: ≤ 0.5

Question: For U3A U35A, which yeast fitness is on record?
Answer: 0.658

Question: Which yeast fitness does the source give for U3A U35A A42C here?
Answer: 0.629
